Assay outcomes (PubChem BioAssay)
DNMT1 block = human DNMT1 methyltransferase inhibitors, primary screen, biochemical, molecular beacon, fluorescence, HinP1I cleavage, uHTS; inhibition (reported as % activation of signal), % at 10 µM; 360,000 tested, 0.83% active; AID 588458, 2011; in the data active means inhibition above about 50%
STEP block = STEP phosphatase inhibitors, primary screen, biochemical, fluorescence intensity, uHTS; Tyrosine-protein phosphatase non-receptor type 5 (Homo sapiens), P54829; recombinant STEP, OMFP fluorogenic substrate; inhibition, % at 20 µM; 360,000 tested, 0.25% active; AID 588621, 2011;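 active means inhibition at 20 µM, scaled per plate between control wells, above about 37%, limit read from the data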
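Also added – OMFP at 25 µM · Test system – STEP tyrosine phosphatase · Technique – FITC-channel fluorescence of OMFP product · Schedule – 20 min at room temperature, dark · Evaluation – control-normalized % inhibition with plate pattern correction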
SUMO1 PPI mod = modulators of SUMO1 protein-protein interactions, primary screen, biochemical, uHTS; Small ubiquitin-related modifier 1 (Homo sapiens), P63165; SUMO1 binding to a labelled peptide, TR-FRET, 1 h; inhibition, % at 20 µM; 360,000 tested, 0.33% active; AID 602429, 2012; in the data active means inhibition above about 37%
Target sequence (P63165 whole entry, looked up): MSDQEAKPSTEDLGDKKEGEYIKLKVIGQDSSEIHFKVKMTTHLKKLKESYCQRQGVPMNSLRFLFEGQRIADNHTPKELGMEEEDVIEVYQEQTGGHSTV
LMPTP inh = LMPTP phosphatase inhibitors, primary screen, biochemical, fluorescence intensity, uHTS. Low molecular weight phosphotyrosine protein phosphatase (Homo sapiens), P24666. recombinant LMPTP-A, OMFP fluorogenic substrate. inhibition, % at 20 µM. 360,000 tested, 0.22% active. AID 651560, 2012;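 active means compounds that cut the enzyme signal by at least half of the control window in the single-dose screen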
Target sequence (P24666 whole entry, looked up): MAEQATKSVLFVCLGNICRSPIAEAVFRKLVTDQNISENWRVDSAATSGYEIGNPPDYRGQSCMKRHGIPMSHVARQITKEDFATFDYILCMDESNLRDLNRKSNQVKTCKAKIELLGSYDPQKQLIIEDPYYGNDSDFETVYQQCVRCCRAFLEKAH
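Assay system: LMPTP-A phosphatase enzyme | Input: 0.625 nM enzyme | Also added: Fluorogenic phosphatase substrate OMFP at 400 µM final | Compound dosing: One test concentration per compound, 20 µM, with 3% DMSO overall | Schedule: 50 min enzyme reaction at room temperature, protected from light | Signal: Fluorescence intensity | Benchmarks: no-enzyme and uninhibited controls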
Scp-1 inhibitor = Scp-1 phosphatase inhibitors, primary screen, biochemical, colorimetric, uHTS; Carboxy-terminal domain RNA polymerase II polypeptide A small phosphatase 1 (Homo …; 340,000 tested, 0.88% active; Recombinant Scp1, phosphopeptide, malachite green phosphate absorbance; inhibition, % at 20 µM; AID 493091, 2011;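 active means inhibition above about 50% at 20 µM, limit read from the data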
Target sequence (Q9GZU7 76-261 limits assumed): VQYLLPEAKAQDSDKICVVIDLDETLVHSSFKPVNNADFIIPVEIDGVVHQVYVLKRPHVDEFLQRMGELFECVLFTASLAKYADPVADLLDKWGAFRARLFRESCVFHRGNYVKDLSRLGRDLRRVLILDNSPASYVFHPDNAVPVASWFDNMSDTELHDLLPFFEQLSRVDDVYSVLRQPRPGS
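Test system: SCP-1 catalytic domain; Buffer or medium: Acidic Tris acetate buffer with magnesium and detergent; Also added: Phosphorylated 17-residue peptide substrate; Compound: single 20 µM dose, 1% DMSO; Schedule: enzyme reaction 45 min at room temperature, colour 5 min, stabilisation 30 min; Signal: Phosphate-binding colour reagent, absorbance read at 630 nm.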
Beacon interf DR = spectral interference with molecular beacon fluorescence, dose response, artefact control for DNMT1 inhibitor project, biochemical, fluorescent molecular beacon; shares compounds with DNMT1 block; spectral interference counter-screen; IC50, µM; 200 tested, under 10 active; AID 602382, 2012; call rule not given here
DNMT1 confirm = DNMT1 methyltransferase inhibitor retest, confirmation, biochemical, molecular beacon, fluorescence, single concentration; DNMT1 molecular beacon HinP1I cleavage; inhibition, % at 10 µM; 2,300 tested, 8% active; AID 602385, 2012; shares compounds with DNMT1 block;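 active means average inhibition of at least 30% in the single-concentration confirmation test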
DNMT1 interf = beacon fluorescence artifact counter-screen; shares compounds with DNMT1 block; DNMT1 molecular beacon spectral interference counterscreen, fluorescence 485/520; activation (fluorescence interference), % at 10 µM; 2,300 tested, 1% active; AID 602387;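 active means activation of at least 30% at 10 µM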;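 further: DNMT1 catalytic domain with a HinP1I cleavage step and a FAM/dabcyl DNA beacon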
Hits are given with their value; . = inactive; / = not tested or not shown. Sampled rows, rich in hits. Any-hit rate of the full collection: about 1.7%.

SMILES | DNMT1 block | STEP block | SUMO1 PPI mod | LMPTP inh | Scp-1 inhibitor | DNMT1 confirm | DNMT1 interf | others
O=C1NC(=Nc2ccc3ccccc3c2)S/C1=C/c1ccco1 | 67.2 | . | . | . | . | . | .
Nc1nnnn1/N=C/c1ccccc1OCc1ccc(Cl)cc1Cl | 52 | . | . | . | . | . | .
Cc1nn(-c2ccccc2)c(C)c1/C=N/n1c(-c2ccc(Cl)cc2)n[nH]c1=S | 57 | . | . | . | . | . | .
COc1ccc(CCNc2ccc(C(CC(N)=O)NC(=O)Cc3cccc4ccccc34)cc2[N+](=O)[O-])cc1 (centres undefined) | . | . | . | . | . | / | /
Nc1ccc2nc(CCCCc3nc4ccccc4[nH]3)[nH]c2c1 | . | . | . | . | . | / | /
CCOc1ccccc1-n1nnnc1SCC(=O)NC(=O)NCc1ccco1 | 60 | . | . | . | . | . | .
CC(=O)Nc1ccc(C(=O)CN2C(=O)NC3(CCOc4ccccc43)C2=O)c(F)c1 (centres undefined) | . | . | . | . | . | / | /
C=CCC[C@@H](Cc1ccc(F)cc1)C(=O)OC[C@@H](Cc1c[nH]c2ccccc12)NC(=O)[C@H](CC=C)CC(=O)N[C@H](CO)Cc1ccccc1 | 71 | . | . | . | . | . | .
O=C(N[C@@H]1C/C=C\C[C@H](CC(=O)N(CCO)Cc2ccccc2)C(=O)NC[C@@H](c2ccccc2)OC1=O)OCC1c2ccccc2-c2ccccc21 | . | . | . | . | . | / | /
O=C(/C=C/c1ccco1)Nc1sc2c(c1C(=O)O)CCC2 | 53.2 | . | . | . | . | . | .
C[C@@H](NC(=O)[C@@H]1CCCN1C(=O)[C@@H]1CCCN1C(=O)OC(C)(C)C)c1ccccc1 | / | / | . | . | / | / | /
CCOc1ccc(C(=O)Nc2ccc(N3CCCC3)cc2)cc1 | 80 | . | . | . | . | . | .
O=C(CSc1ccc(-c2ccccn2)nn1)Nc1cccc(F)c1 | . | . | . | . | . | / | /
CCOc1ccc(-c2nnc(SCC(=O)Nc3ccc4c(c3)c3ccccc3n4CC)n2N)cc1 | 59 | . | . | . | . | . | .
Cc1ccc(C)c(/C(O)=C2/C(=O)C(=O)N(CCN3CCOCC3)C2c2ccco2)c1 (centres undefined) | 83 | . | . | . | . | . | .
Cc1ccccc1C(=O)NCC(=O)OC(C)C(=O)NC(C)CCc1ccccc1 (centres undefined) | . | . | . | . | . | / | /
CCOc1ccccc1NC(=O)CCNC(=O)N1CC(=O)Nc2ccccc21 | . | . | . | . | / | / | /
O=[N+]([O-])c1ccc(/C=N/Nc2ncc(Br)cn2)cc1 | . | . | . | . | . | / | /
CCn1c(=O)c(C(=O)NCc2ccc(F)cc2)c(O)c2ccccc21 | . | . | . | . | . | / | /
CCOC(=O)c1c(NC(=O)c2cc(-c3ccc(Cl)s3)nc3ccccc23)sc(C(N)=O)c1C | 56 | . | . | . | . | . | .
Cn1nnnc1SCC(=O)NCc1ccco1 | . | . | . | . | . | / | /
CCCCC1=CC2=C(c3ccco3)C(=O)C(C)(OC(=O)c3ccc(OC)cc3)C(=O)C2=CN1Cc1ccco1 (centres undefined) | 56 | . | . | . | . | . | .
COc1cc(OC)c2ccc(=O)oc2c1C(CC(=O)N1CCCC1)c1ccc2c(c1)OCO2 (centres undefined) | 72 | . | . | . | . | . | .
Cc1ccc2oc(C(Cl)(Cl)Cl)cc(=O)c2c1 | . | . | . | . | . | / | /
COc1ccc(NC(=O)CN(C)C(=O)c2cn(-c3ccccc3)nc2-c2cccnc2)cc1 | . | . | . | . | . | / | /
COc1ccc(/C(C)=N/Nc2ccc(C(=O)O)cc2)c(OC)c1 | 55.8 | . | . | . | . | . | .
Cc1noc(C)c1-c1ccc(C(=O)NCc2cccnc2)c2occc12 | . | . | . | . | / | / | /
